Read-outs that look alike come from different tables or passages of the source.
Experiments:
UGT1A9 = UGT1A9 (Homo sapiens, UniProt O60656); experiment: UGT1A9 inhibition in human liver microsomes; type: in vitro ADME
In short: (§1)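 Glucuronidation of UGT-selective substrates was measured in human liver microsomes with and without test compound, using a rank-order approach. Standard inhibitors for each isoform were incubated in parallel as positive controls.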

CYP3A4 = CYP3A4 (Homo sapiens, UniProt P08684); experiment: CYP3A4 inhibition in human liver microsomes; type: in vitro ADME; details: human liver microsomes
In short: (§2)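 Pooled human liver microsomes were incubated with standard CYP-selective substrates, with and without test compound at 0.03–100 μM. Standard selective inhibitors for each isoform ran in parallel as positive controls. Read-out was IC50. For CYP3A4 only, time-dependent inhibition was also tested after 30 min preincubation, using midazolam and testosterone as substrates.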

CYP1A2 = biological target: T1, CYP1A2 (Homo sapiens, UniProt P05177); experiment: biochemical; type: in vitro ADME; details: read-out: IC50, CYP1A2; human liver microsomes; substrate phenacetin
T1 sequence (P05177 1-516): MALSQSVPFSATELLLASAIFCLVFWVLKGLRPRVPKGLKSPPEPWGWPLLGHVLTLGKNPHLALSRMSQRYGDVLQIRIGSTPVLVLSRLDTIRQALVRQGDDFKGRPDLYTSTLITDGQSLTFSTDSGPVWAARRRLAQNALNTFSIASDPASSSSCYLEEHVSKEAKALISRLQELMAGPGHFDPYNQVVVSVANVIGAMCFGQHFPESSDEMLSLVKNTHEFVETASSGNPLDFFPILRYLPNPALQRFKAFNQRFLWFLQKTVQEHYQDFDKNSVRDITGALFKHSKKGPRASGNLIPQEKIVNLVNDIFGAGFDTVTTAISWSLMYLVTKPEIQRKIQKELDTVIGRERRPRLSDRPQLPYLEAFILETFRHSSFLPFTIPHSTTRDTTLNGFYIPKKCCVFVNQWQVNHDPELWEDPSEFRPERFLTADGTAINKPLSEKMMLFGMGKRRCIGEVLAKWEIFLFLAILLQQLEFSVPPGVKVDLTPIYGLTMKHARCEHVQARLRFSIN

UGT1A1 = biological target: T2, UGT1A1 (Homo sapiens, UniProt P22309); experiment: UGT1A1 inhibition in human liver microsomes; type: in vitro ADME; details: read-out: IC50, UGT1A1, substrate estradiol
T2 sequence (P22309 26-533): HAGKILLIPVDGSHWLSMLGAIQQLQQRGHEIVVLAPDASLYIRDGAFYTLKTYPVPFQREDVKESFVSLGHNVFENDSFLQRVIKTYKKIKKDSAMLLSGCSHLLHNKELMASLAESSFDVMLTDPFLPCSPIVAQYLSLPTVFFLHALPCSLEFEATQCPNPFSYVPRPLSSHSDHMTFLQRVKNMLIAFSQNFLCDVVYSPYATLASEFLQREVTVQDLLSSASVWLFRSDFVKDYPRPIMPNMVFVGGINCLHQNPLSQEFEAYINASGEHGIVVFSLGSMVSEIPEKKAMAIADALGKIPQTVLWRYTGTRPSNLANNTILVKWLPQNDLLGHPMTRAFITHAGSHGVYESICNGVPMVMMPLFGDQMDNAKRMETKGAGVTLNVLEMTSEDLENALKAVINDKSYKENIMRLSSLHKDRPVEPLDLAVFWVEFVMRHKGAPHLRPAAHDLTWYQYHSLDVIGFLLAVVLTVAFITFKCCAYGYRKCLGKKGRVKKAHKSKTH
In short: as §1

CYP2E1 = CYP2E1 (Homo sapiens, UniProt P05181); experiment: CYP2E1 inhibition in human liver microsomes; type: in vitro ADME; details: read-out: IC50, CYP2E1; human liver microsomes; substrate chlorzoxazone
In short: as §2

CYP2C19 = CYP2C19 (Homo sapiens, UniProt P33261); experiment: CYP2C19 inhibition in human liver microsomes; type: in vitro ADME; details: read-out: IC50, CYP2C19; human liver microsomes; substrate S-mephenytoin
In short: as §2

CYP2A6 = biological target: T3, CYP2A6 (Homo sapiens, UniProt P11509); experiment: CYP2A6 inhibition in human liver microsomes; type: in vitro ADME; details: read-out: IC50, CYP2A6; human liver microsomes; substrate coumarin
T3 sequence (P11509 1-494): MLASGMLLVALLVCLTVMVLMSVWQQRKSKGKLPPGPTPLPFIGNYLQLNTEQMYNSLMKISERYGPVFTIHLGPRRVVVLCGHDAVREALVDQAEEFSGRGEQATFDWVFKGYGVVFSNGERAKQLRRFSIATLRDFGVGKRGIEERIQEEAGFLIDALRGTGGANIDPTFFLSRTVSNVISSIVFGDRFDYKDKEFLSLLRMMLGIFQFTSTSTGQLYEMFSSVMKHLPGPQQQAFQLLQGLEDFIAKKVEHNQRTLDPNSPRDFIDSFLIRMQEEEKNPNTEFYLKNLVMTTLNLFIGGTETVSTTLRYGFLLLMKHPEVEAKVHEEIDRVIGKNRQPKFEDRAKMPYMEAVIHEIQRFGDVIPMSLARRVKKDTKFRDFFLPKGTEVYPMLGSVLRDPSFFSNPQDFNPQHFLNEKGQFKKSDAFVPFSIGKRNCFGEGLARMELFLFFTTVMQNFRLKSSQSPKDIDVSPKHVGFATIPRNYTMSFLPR
In short: as §2

CYP2D6 = CYP2D6 (Homo sapiens, UniProt P10635); experiment: CYP2D6 inhibition in human liver microsomes; type: in vitro ADME; details: read-out: IC50, CYP2D6; human liver microsomes; substrate dextromethorphan
In short: as §2

[1] = Clinical plasma and intestinal concentrations of darolutamide; parameters: species or system human
CYP2C9 = CYP2C9 (Homo sapiens, UniProt P11712); experiment: CYP2C9 inhibition in human liver microsomes; type: in vitro ADME; details: read-out: IC50, CYP2C9; human liver microsomes; substrate diclofenac
In short: as §2

CYP2B6 = biological target: T4, CYP2B6 (Homo sapiens, UniProt P20813); experiment: biochemical; type: in vitro ADME; details: read-out: IC50, CYP2B6; human liver microsomes; substrate bupropion
T4 sequence (P20813 1-491): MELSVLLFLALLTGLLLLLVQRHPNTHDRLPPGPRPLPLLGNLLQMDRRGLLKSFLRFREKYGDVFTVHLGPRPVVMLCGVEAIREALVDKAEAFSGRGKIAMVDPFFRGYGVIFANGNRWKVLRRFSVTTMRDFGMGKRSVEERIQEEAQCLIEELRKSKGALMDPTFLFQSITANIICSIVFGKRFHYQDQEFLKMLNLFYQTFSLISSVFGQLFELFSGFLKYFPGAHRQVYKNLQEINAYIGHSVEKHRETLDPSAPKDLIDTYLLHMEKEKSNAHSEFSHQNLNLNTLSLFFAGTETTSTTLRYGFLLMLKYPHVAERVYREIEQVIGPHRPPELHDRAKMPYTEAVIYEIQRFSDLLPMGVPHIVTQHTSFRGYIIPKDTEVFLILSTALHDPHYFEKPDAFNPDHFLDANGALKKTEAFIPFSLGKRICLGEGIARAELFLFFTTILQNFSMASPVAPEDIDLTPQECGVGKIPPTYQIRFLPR

CYP2C8 = biological target: T5, CYP2C8 (Homo sapiens, UniProt P10632); experiment: CYP2C8 inhibition in human liver microsomes; type: in vitro ADME; details: read-out: IC50, CYP2C8; human liver microsomes; substrate amodiaquine
T5 sequence (P10632 1-490): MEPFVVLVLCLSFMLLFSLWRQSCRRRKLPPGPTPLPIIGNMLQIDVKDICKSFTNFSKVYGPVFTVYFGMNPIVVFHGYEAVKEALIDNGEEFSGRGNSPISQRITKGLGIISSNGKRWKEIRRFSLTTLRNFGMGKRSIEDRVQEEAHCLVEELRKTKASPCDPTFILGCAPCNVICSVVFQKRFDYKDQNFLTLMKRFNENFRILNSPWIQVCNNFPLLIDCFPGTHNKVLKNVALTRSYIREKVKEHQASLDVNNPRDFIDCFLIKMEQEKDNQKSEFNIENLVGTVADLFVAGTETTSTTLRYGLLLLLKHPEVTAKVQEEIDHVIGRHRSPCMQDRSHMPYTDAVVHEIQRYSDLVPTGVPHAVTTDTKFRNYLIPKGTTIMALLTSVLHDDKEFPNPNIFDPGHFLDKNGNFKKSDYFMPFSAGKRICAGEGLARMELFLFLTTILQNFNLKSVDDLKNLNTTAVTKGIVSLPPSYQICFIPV
In short: as §2

[2] = type: in vivo, human; details: healthy male volunteers
[3] = cited from earlier work
[4] = Phase I study: darolutamide effect on rosuvastatin pharmacokinetics; type: in vivo, human
[5] = read-out: IC50, CYP3A4 (with pre-incubation), substrate midazolam, 30 min pre-incubation
[6] = read-out: IC50, CYP3A4 (with pre-incubation), substrate testosterone, 30 min pre-incubation
[7] = read-out: IC50, CYP3A4, substrate midazolam
[8] = read-out: IC50, CYP3A4, substrate testosterone
[9] = midazolam 1 mg and dabigatran etexilate 75 mg cocktail, darolutamide 600 mg

Sequence of CYP3A4 (P08684 whole entry, canonical isoform): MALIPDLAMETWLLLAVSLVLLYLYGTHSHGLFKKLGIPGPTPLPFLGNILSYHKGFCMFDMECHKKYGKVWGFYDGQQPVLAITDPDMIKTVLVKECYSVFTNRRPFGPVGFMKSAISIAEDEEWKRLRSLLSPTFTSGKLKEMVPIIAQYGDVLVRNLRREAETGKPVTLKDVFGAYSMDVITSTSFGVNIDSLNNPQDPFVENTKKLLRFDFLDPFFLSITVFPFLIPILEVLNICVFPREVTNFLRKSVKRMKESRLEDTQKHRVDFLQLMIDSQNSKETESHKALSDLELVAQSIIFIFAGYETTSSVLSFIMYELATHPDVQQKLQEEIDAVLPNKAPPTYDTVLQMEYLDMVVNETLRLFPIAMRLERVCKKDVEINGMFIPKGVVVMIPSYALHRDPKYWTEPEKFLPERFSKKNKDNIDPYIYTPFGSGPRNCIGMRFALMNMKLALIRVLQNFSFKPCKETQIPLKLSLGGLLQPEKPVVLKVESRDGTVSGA
Sequence of CYP2C9 (P11712 whole entry): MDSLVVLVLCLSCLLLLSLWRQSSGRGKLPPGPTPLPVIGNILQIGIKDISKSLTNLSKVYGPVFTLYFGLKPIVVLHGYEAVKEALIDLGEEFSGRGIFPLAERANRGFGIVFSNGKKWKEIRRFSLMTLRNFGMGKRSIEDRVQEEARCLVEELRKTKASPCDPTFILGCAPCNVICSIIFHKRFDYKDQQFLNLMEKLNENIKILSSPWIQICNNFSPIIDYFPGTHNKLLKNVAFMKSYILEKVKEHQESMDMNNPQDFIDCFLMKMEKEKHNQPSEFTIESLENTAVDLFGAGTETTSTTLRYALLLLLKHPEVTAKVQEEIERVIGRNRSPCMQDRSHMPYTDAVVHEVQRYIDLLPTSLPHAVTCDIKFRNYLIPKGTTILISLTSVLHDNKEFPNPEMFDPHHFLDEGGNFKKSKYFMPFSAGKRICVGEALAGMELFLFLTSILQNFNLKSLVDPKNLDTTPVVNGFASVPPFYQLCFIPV
Sequence of CYP2E1 (P05181 whole entry): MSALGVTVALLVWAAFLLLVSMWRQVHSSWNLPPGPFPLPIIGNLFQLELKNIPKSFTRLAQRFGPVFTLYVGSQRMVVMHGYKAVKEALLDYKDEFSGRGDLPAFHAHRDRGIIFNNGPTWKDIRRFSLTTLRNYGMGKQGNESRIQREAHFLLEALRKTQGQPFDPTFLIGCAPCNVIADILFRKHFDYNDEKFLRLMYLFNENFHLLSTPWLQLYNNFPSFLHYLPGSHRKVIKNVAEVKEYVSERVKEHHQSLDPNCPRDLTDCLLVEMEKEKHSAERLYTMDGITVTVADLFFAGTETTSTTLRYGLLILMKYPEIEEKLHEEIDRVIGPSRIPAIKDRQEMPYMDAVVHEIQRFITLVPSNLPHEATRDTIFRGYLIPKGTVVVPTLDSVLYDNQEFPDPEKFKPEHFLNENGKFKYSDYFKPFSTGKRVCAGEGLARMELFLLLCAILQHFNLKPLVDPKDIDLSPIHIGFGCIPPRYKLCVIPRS
Sequence of CYP2D6 (P10635 whole entry): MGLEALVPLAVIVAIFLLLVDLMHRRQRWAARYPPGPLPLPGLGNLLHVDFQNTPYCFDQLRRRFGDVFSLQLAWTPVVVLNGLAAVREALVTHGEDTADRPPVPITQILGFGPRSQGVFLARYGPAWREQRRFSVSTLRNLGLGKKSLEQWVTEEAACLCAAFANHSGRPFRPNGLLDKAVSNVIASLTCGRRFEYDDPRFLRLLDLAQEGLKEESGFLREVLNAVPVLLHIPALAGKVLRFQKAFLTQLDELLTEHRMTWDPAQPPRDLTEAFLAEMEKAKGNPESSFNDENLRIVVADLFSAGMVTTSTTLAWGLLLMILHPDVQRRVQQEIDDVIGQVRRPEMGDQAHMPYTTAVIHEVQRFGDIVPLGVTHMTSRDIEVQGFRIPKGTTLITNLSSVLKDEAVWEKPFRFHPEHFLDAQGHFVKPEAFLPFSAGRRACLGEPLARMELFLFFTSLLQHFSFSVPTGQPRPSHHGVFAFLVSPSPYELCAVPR
Sequence of CYP2C19 (P33261 whole entry): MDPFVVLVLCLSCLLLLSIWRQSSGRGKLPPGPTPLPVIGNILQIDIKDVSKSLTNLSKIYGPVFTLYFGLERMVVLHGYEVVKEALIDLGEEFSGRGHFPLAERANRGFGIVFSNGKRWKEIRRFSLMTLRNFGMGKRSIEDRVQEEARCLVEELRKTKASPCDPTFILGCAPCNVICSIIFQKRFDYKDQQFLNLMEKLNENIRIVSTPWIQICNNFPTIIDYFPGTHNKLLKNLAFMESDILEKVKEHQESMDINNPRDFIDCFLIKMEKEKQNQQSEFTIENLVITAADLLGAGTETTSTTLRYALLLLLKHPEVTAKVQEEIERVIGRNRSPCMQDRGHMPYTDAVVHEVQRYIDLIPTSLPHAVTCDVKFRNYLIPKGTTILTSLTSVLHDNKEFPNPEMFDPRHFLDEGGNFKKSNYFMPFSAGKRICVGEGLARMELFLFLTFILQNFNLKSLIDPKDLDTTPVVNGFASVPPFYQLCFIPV
Sequence of UGT1A9 (O60656 26-530): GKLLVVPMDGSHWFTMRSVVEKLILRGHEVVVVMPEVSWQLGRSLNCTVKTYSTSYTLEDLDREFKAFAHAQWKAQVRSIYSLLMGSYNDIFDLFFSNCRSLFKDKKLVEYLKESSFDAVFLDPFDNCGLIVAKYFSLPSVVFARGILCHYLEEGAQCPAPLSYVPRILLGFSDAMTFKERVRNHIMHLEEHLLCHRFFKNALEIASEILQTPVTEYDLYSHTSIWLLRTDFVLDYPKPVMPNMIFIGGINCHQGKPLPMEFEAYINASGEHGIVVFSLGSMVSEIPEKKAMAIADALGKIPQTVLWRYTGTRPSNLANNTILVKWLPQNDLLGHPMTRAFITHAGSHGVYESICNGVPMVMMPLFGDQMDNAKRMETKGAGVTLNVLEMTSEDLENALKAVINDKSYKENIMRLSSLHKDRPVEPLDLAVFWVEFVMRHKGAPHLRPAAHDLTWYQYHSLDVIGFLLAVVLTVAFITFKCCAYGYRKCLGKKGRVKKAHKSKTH

Question: With `C[C@@H](Cn1ccc(-c2ccc(C#N)c(Cl)c2)n1)NC(=O)c1cc([C@@H](C)O)[nH]n1` [(S,R)-darolutamide] as the compound, how does the IC50 (UGT1A9; read-out: IC50, UGT1A9, substrate propofol) read?
Answer: 12.5 µM

Question: What about the Ki (UGT1A9; read-out: Ki, UGT1A9) of the same compound?
Answer: 6.32 µM

Question: And the IC50 (CYP3A4; [5])?
Answer: > 50 µM

Question: What about the IC50 (CYP3A4; [6]) of the same compound?
Answer: > 50 µM

Question: What about the IC50 (CYP3A4; [7]) of the same compound?
Answer: > 50 µM

Question: And the IC50 (CYP3A4; [8])?
Answer: > 50 µM

Question: What about the IC50 (CYP1A2) of the same compound?
Answer: > 50 µM

Question: And the IC50 (UGT1A1)?
Answer: 26.5 µM

Question: And the IC50 (CYP2E1)?
Answer: > 50 µM

Question: And the IC50 (CYP2C19)?
Answer: 46.7 µM

Question: What about the IC50 (CYP2A6) of the same compound?
Answer: > 50 µM

Question: What about the IC50 (CYP2D6) of the same compound?
Answer: > 50 µM

Question: And the “plasma concentration of unbound drug” value [1]?
Answer: < 600 nM

Question: What about the IC50 (CYP2C9) of the same compound?
Answer: 22.6 µM

Question: And the IC50 (CYP2B6)?
Answer: > 50 µM

Question: And the IC50 (CYP2C8)?
Answer: 36.2 µM

Question: Which IC50 (CYP3A4; [5]) does the source give for `C[C@H](O)c1cc(C(=O)N[C@@H](C)Cn2ccc(-c3ccc(C#N)c(Cl)c3)n2)n[nH]1` [(S,S)-darolutamide] here?
Answer: > 50 µM

Question: And the IC50 (CYP3A4; [6])?
Answer: > 50 µM

Question: And the IC50 (CYP3A4; [7])?
Answer: > 50 µM

Question: And the IC50 (CYP3A4; [8])?
Answer: > 50 µM

Question: And the IC50 (CYP1A2)?
Answer: > 50 µM

Question: What about the IC50 (UGT1A1) of the same compound?
Answer: 31.7 µM

Question: What about the IC50 (CYP2E1) of the same compound?
Answer: > 50 µM

Question: What about the IC50 (CYP2C19) of the same compound?
Answer: > 50 µM

Question: And the IC50 (CYP2A6)?
Answer: > 50 µM

Question: And the IC50 (CYP2D6)?
Answer: 40.2 µM

Question: And the “plasma concentration of unbound drug” value [1]?
Answer: < 600 nM

Question: And the IC50 (CYP2C9)?
Answer: > 50 µM

Question: What about the IC50 (CYP2B6) of the same compound?
Answer: > 50 µM

Question: And the IC50 (CYP2C8)?
Answer: 46.3 µM

Question: Which “tmax in the presence and absence of darolutamide” value [2] does the source give for `Cc1ncc2n1-c1ccc(Cl)cc1C(c1ccccc1F)=NC2` [midazolam] here?
Answer: comparable

Question: What about the “t½ in the presence and absence of darolutamide” value [2] of the same compound?
Answer: comparable

Question: What about the “reduction in Cmax with co-administered darolutamide versus alone” value [2, 9] of the same compound?
Answer: ~32%

Question: With `[H]/N=C(/N)c1ccc(NCc2nc3cc(C(=O)N(CCC(=O)O)c4ccccn4)ccc3n2C)cc1` [non-conjugated dabigatran, dabigatran] as the compound, how does the “tmax in the presence and absence of darolutamide” value [2] read?
Answer: comparable

Question: And the “t½ in the presence and absence of darolutamide” value [2]?
Answer: comparable

Question: And the “reduction in AUC with co-administered darolutamide versus alone” value [2, 9]?
Answer: 9%

Question: And the “reduction in Cmax with co-administered darolutamide versus alone” value [2, 9]?
Answer: 16%

Question: For `CC(C)c1nc(N(C)S(C)(=O)=O)nc(-c2ccc(F)cc2)c1/C=C/[C@@H](O)C[C@@H](O)CC(=O)O` [rosuvastatin], which “fraction absorbed (fa)” value [3] is on record?
Answer: 0.5

Question: And the “AUC(0–24)” value ([3]; single dose of 5 mg rosuvastatin, healthy subjects, fasted condition)?
Answer: 19.2 ng·h/mL

Question: And the “effect of darolutamide comedication on t½” value ([4]; healthy subjects)?
Answer: did not affect

Question: What about the “increase in rosuvastatin exposure with darolutamide” value ([4]; healthy subjects, rosuvastatin 5 mg, darolutamide 600 mg twice daily) of the same compound?
Answer: approximately fivefold

Question: And the “observed exposure as % of the reported fasted AUC(0–24)” value ([4]; human, in vivo)?
Answer: 34%

Question: What about the “incidence of treatment-emergent AEs, alone versus with concomitant darolutamide” value ([4]; single doses of rosuvastatin 5 mg) of the same compound?
Answer: similar

Source: publication PMC6828636 (European Journal of Drug Metabolism and Pharmacokinetics, 2019)
